In ChEMBL document CHEMBL1764962, “Selective biocatalytic aminolysis of (±)-epichlorohydrin: synthesis and ICAM-1 inhibitory activity of (S)-(+)-3-arylamino-1-chloropropan-2-ols” (Bioorg Med Chem, 2011) one finds MNTC, inhibition and IC50 data, which are given here for seven compounds.

Data set [1] is described as follows: Toxicity in human HUVEC assessed as maximum tolerable dose by trypan blue exclusion assay. It is filed as cell-based. As to conditions: HUVEC cells, read-out: MTD; call rule not given here. In outline: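 Primary human umbilical vein endothelial cells were isolated by mild trypsinization. They were grown in M199 with 15% heat-inactivated FCS, 2 mM L-glutamine, penicillin/streptomycin, amphotericin B, endothelial cell growth factor and heparin. Cells were subcultured at confluence with trypsin–EDTA and used at passages three to four. Viability was scored by trypan blue exclusion.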

Data set [2] concerns HUVEC. The experiment in a line: Antiinflammatory activity in human HUVEC assessed as inhibition of TNF-alpha-induced ICAM-1 expression at maximum tolerable dose of 30 ug/ml by modified ELISA. The format is functional. In outline:
(§1)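 Primary human umbilical cord endothelial cells were isolated by mild trypsinization and grown in M199 with 15% heat-inactivated FCS, L-glutamine, antibiotics, endothelial cell growth factor and heparin, then used at passages 3–4. Cells were preincubated with compound, then given TNF-α (10 ng/ml) for 16 h and fixed with glutaraldehyde. Surface ICAM-1 was measured by cell-ELISA using anti-ICAM-1 mAb overnight at 4 °C, HRP anti-mouse secondary and OPD substrate (pH 4.5), reading A490.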
Background: In an ELISA, binding on a coated surface is turned into a signal by an enzyme label.

In data set [3] the test system is HUVEC. The experiment in a line: Antiinflammatory activity in human HUVEC assessed as inhibition of TNF-alpha-induced ICAM-1 expression by modified ELISA. It is filed as functional, cell-based. The method in brief:
as §1

In data set [4] the test system is HUVEC. The experiment in a line: Antiinflammatory activity in human HUVEC assessed as inhibition of TNF-alpha-induced ICAM-1 expression at maximum tolerable dose of 40 ug/ml by modified ELISA. It is filed as functional. In outline:
as §1

The mark [5] stands for this setting: Homo sapiens, HUVEC, read-out: IC50.

In brackets after ≈: the same amount, converted by molar mass.

A word on the inhibition: it is the percentage by which the read-out fell short of the control. What is called IC50 is the midpoint of a concentration-inhibition curve. In the case of `O[C@H](CCl)CNc1ccccc1`, in data set [1], the MNTC amounted to 30 µg/mL. In data set [2], the inhibition at 30 µg/mL came out at 38%. The IC50 in data set [3] (setting [5]) came to 39.8 µg/mL (≈ 214 µM).

Turning to `Cc1ccc(NC[C@H](O)CCl)cc1`, in data set [1], the MNTC was 40 µg/mL. For the same compound, the IC50 in data set [3] (setting [5]) worked out at 28.8 µg/mL (≈ 144 µM). Also, the inhibition at 40 µg/mL in data set [4] stood at 81%.

On to `O[C@H](CCl)CNc1ccccc1Cl`, for which the MNTC in data set [1] was 40 µg/mL. In addition, in data set [3] (setting [5]), the IC50 turned out to be 33.1 µg/mL (≈ 150 µM). Also, the inhibition at 40 µg/mL in data set [4] is 86%.

On to `O[C@H](CCl)CNc1ccc(Cl)cc1`, for which, in data set [1], the MNTC stood at 30 µg/mL. Also, the inhibition at 30 µg/mL in data set [2] is 60%. In addition, the half-maximal inhibitory concentration (IC50) in data set [3] (setting [5]) was 28.8 µg/mL (≈ 131 µM).

With `O[C@H](CCl)CNc1ccc(Br)cc1`, the MNTC in data set [1] worked out at 40 µg/mL. The IC50 in data set [3] (setting [5]) was 31.6 µg/mL (≈ 119 µM). In addition, in data set [4], the inhibition at 40 µg/mL was found to be 76%.

Regarding `O[C@H](CCl)CNc1cccc(Cl)c1`, the MNTC in data set [1] is 30 µg/mL. Also, the inhibition at 30 µg/mL in data set [2] came out at 24%. In data set [3] (huvec), the IC50 result is listed as “Not Active”.

Regarding `COc1ccc(OC)c(NC[C@H](O)CCl)c1`, in data set [1], the MNTC is 30 µg/mL. Also, the inhibition at 30 µg/mL in data set [2] came to 40%. The IC50 result in data set [3] (huvec) was “Not Active”.
